Test results taken from ChEMBL document CHEMBL1144899, “Influence of phenyl ring disubstitution on bisbenzimidazole and terbenzimidazole cytotoxicity: synthesis and biological evaluation as radioprotectors” (2003).
Values joined by “and” are separate entries in the source; they are usually repeats but may differ in a detail not shown here. Identical values can stand only once.

Key:
[1] = (§1) In Vitro Cytotoxicity against BMG-1 (Human glioma cell line with a DNA index of 0.96; wild type TP 53) using Irradiation procedures followed by Macrocolony assay at 10 Gy and 10 (uM); type: functional
Outline: (§2)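 Exponential BMG-1 (24 h after plating) given 10 μM drug 1 h before irradiation. Co-60 gamma rays at room temperature in growth medium, 0.5–1.2 Gy/min, at 2, 5 or 10 Gy. Cells plated for macrocolony assay, 8–10 days at 37 °C in 5% CO2; crystal violet-stained colonies >50 cells counted; survival as percent of irradiated control at each dose.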

[2] = In Vitro Cytotoxicity against BMG-1 (Human brain malignant glioma cell line with a DNA index of 0.96; wild type TP 53) using MTT assay at 10 uM at 72 hours; type: functional
Outline: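 Then MTT at 0.5 mg/mL final for 2 h at 37 °C; formazan dissolved in DMSO; absorbance read at 570 nm against 630 nm reference; results as percent survival.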

[3] = In Vitro Cytotoxicity against BMG-1 (Human brain malignant glioma cell line with a DNA index of 0.96; wild type TP 53) using Macrocolony assay (clonogenicity) at 100 uM at 72 hours; type: functional; details: read-out: Survival
[4] = In Vitro Cytotoxicity against BMG-1 (Human glioma cell line with a DNA index of 0.96; wild type TP 53) using Irradiation procedures followed by Macrocolony assay at 5Gy and 10 (uM); type: functional; outline: as §2
Nucleic Acid [5] = assay: DNA binding property using 100(uM) of calf thymus DNA (CTDNA) and at 10(uM) was determined; type: nucleic-acid assay; details: Bos taurus
Outline: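 Calf thymus DNA (100 μM) with ligand at drug/DNA ratio r = 0.1 (10 μM drug) in 2 mM sodium cacodylate buffer, equilibrated 25 min. Thermal melting by absorbance at 260 nm, heated 25 to 100 °C at 0.5 °C/min; Tm taken as the midpoint of normalized curves, ΔTm relative to DNA alone. UV absorption (200–500 nm) and fluorescence emission spectra also recorded.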

[6] = In Vitro Cytotoxicity against BMG-1 (Human brain malignant glioma cell line with a DNA index of 0.96; wild type TP 53) using MTT assay at 100 uM at 24 hours
[7] = Percent cell kill against BMG-1 (Human brain malignant glioma cell line with a DNA index of 0.96; wild type TP 53) at 1 hour incubation at 100 (uM)
[8] = In Vitro Cytotoxicity against BMG-1 (Human glioma cell line with a DNA index of 0.96; wild type TP 53) using Irradiation procedures followed by Macrocolony assay at 2 Gy and 10 (uM); type: functional; outline: as §2
Nucleic Acid [9] = assay: DNA binding property using 100(uM) of calf thymus DNA (CTDNA) and at 100(uM) was determined; type: nucleic-acid assay; details: Bos taurus
[10] = Percent cell kill against BMG-1 (Human brain malignant glioma cell line with a DNA index of 0.96; wild type TP 53) at 1 hour incubation at 10 (uM)
[11] = In Vitro Cytotoxicity against BMG-1 (Human brain malignant glioma cell line with a DNA index of 0.96; wild type TP 53) using Macrocolony assay at 10 uM […]; type: functional
Outline: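 BMG-1 glioma cells in DMEM with 5% fetal calf serum at 37 °C, exponential phase, 24 h after plating. Drug (0.1, 1, 10 or 100 μM) given for 1 h, then washed off. 200–1200 cells plated and grown 8–10 days at 37 °C in 5% CO2. Colonies fixed in methanol and stained with crystal violet; colonies over 50 cells counted and expressed as percent of control.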

[12] = In Vitro Cytotoxicity against BMG-1 (Human glioma cell line with a DNA index of 0.96; wild type TP 53) using Irradiation procedures followed by Macrocolony assay at 5Gy and 10 (uM) at 24 hr; type: functional; details: in the assay text read “growth kinetics” for “Macrocolony assay”
Homo sapiens = species: Homo sapiens; assay: In Vitro Cytotoxicity against BMG-1 (Human glioma cell line with a DNA index of 0.96; wild type TP 53) using MTT assay at 100 uM at 72 hours; No effect on the proliferation kinetics of BMG-1 cells.; type: functional, cell-based
[13] = as §1; type: functional; remark: listed apart in the source
Outline: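 Exponentially growing BMG-1 cells, 24 h after plating, given 10 μM ligand 1 h before irradiation. Co-60 gamma irradiation (2, 5 or 10 Gy) at room temperature in growth medium at 0.5–1.2 Gy/min. Cells then plated and colonies of more than 50 cells counted after 8–10 days. Survival expressed as percent of cells irradiated at the same dose without ligand.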

[14] = In Vitro Cytotoxicity against BMG-1 (Human glioma cell line with a DNA index of 0.96; wild type TP 53) using Macrocolony assay (clonogenicity) at 100 uM at 72 hours; type: functional; details: read-out: Survival

Compound | Survival [1] [%] | Killed [2] [%] | viability at 100 µM [3] [%] | Survival [4] [%] | Lambda-em (Nucleic Acid [5]) [nm] | Lambda-ex (Nucleic Acid [5]) [nm] | Lysis [6] [%] | Cell kill % [7] [%] | Survival [8] [%] | Lambda-em (Nucleic Acid [9]) | Lambda-ex (Nucleic Acid [9]) | Tm (Nucleic Acid [9]) [°C] | ΔTm (Nucleic Acid [9]) [°C] | Cell kill % [10] [%] | Protection [11] [%] | Protection [12] [%] | NA (Homo sapiens) | Protection [13] [%] | viability at 100 µM [14] [%]
CCOc1ccc(-c2nc3cc(-c4nc5cc(N6CCN(C)CC6)ccc5[nH]4)ccc3[nH]2)cc1 | 15 | 35 | 10 | 15 | 500 | 340 | 77 | 90 | 10 | 484 nm | 354 nm | 76 | 6 | 55 |  |  |  |  | 
COc1cc(-c2nc3cc(-c4nc5cc(-c6nc7cc(N8CCN(C)CC8)ccc7[nH]6)ccc5[nH]4)ccc3[nH]2)ccc1O | 100 |  | 92 | 37 | 500 | 350 |  |  | 24 | 418 nm and 441 nm | 356 nm and 391 nm | 78 | 8 |  | 37 | 100 | No effect on the proliferation kinetics of BMG-1 cells |  | 
COc1ccc(-c2nc3cc(-c4nc5cc(N6CCN(C)CC6)ccc5[nH]4)ccc3[nH]2)cc1OC |  |  |  |  | 500 | 340 |  | 27 |  | 484 nm | 354 nm | 76.4 | 6.4 |  | 82 | 84 | No effect on the proliferation kinetics of BMG-1 cells | 100 | 73
